The term IC50 denotes the concentration that gives 50% inhibition.

These results are taken from ChEMBL document CHEMBL1141245, “Discovery of novel 1-arylmethyl pyrrolidin-2-yl ethanol amines as calcium-sensing receptor antagonists” (Bioorg Med Chem Lett, 2005).

The target in assay [1] is T1, Extracellular calcium-sensing receptor (Homo sapiens, UniProt P41180).
T1 sequence (P41180 whole entry): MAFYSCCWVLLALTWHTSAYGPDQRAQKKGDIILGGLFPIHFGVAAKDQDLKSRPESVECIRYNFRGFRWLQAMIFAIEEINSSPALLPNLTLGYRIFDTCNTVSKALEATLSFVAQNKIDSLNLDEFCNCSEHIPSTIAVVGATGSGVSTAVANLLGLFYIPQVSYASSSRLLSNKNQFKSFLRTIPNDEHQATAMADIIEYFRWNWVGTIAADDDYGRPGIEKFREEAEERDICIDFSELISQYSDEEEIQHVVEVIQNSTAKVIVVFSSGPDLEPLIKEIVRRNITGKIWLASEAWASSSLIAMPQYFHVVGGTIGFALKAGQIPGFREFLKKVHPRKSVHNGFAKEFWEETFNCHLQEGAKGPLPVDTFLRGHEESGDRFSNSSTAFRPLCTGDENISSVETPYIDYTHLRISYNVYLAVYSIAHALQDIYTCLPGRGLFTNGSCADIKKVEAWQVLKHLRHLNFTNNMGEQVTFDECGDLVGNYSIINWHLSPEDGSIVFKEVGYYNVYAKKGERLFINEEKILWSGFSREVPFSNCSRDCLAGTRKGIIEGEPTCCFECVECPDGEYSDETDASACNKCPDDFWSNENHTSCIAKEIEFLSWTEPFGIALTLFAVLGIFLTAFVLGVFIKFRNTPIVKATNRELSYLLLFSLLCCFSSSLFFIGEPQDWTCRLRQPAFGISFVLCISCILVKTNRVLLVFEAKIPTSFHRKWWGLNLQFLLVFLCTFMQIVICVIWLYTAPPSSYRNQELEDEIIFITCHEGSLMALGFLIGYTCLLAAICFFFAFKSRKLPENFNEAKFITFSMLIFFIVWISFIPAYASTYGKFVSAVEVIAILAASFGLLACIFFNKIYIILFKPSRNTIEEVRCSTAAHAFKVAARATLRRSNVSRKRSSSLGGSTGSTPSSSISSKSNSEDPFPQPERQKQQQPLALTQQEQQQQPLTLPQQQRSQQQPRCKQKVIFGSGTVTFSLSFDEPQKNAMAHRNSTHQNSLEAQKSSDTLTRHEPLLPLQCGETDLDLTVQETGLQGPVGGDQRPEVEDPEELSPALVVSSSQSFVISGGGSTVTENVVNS
Put plainly: Inhibition of intracellular calcium release in human TT cells containing calcium-sensing receptor by FLIPR. The format is functional, cell-based. In a few lines: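 Fluorescence-based intracellular Ca2+ mobilization, read on FLIPR, in human TT cells carrying endogenous calcium-sensing receptor. IC50 values are means of two experiments.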

Assay [2] deals with T2, Extracellular calcium-sensing receptor (Rattus norvegicus, UniProt P48442).
T2 sequence (P48442 whole entry): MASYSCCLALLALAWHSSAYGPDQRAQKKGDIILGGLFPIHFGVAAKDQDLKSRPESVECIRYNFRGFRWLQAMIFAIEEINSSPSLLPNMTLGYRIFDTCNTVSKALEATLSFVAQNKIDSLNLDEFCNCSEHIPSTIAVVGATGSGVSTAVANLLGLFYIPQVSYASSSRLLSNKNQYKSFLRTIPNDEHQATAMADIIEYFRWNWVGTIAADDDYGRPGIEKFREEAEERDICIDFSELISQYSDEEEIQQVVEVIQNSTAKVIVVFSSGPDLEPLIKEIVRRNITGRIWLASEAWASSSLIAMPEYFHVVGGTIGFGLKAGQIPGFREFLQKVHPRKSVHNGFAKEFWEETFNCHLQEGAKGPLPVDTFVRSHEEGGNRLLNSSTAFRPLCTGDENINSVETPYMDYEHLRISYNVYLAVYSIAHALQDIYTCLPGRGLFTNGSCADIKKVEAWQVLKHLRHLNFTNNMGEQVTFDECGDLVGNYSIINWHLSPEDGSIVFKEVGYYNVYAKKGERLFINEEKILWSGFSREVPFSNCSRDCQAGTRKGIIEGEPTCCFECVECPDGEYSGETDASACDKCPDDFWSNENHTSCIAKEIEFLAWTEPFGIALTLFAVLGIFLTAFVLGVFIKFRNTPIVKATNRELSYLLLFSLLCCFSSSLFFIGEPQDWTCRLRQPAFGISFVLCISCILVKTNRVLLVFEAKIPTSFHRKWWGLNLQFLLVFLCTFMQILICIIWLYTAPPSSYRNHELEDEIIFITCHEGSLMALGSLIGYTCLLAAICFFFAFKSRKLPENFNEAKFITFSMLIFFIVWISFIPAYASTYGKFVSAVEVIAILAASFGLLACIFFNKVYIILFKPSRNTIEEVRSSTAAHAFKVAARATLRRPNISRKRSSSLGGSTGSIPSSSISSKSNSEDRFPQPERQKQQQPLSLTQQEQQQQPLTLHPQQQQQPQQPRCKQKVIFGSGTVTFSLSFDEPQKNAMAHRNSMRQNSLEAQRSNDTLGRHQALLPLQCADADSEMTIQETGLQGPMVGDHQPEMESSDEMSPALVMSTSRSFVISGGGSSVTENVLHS
Description: Inhibition of extracellular calcium-induced inositol triphosphate generation in rat MTC cells expressing calcium-sensing receptor. In kind it is functional, cell-based.

Regarding `CC(C)(Cc1ccc2ccccc2c1)NC[C@@H](O)COc1cccc(Cl)c1C#N`, the half-maximal inhibitory concentration (IC50) in assay [1] was 0.05 µM; in assay [2] it was 0.53 µM.
As for `CC(C)(Cc1ccc2ccccc2c1)NC[C@@H](O)[C@H]1CCCN1Cc1ccccc1[N+](=O)[O-]`, the IC50 in assay [1] was 0.16 µM.
For `CC(C)(Cc1ccc(F)cc1)NC[C@@H](O)COc1cccc(Cl)c1C#N`, the IC50 in assay [1] is 0.6 µM.
Still for that read-out and setting: for `CC(C)(Cc1ccc(F)cc1)NC[C@@H](O)CSc1cccc(Cl)c1Cl` the value was 6.18 µM.
As for `CC(C)(Cc1ccc2ccccc2c1)NC[C@@H](O)[C@H]1CCCN1Cc1cccc(F)c1O`, the IC50 is 0.14 µM in assay [1] and 2.56 µM in assay [2].
As to `CC(C)(Cc1ccc2ccccc2c1)NC[C@@H](O)[C@H]1CCCN1Cc1ccc([N+](=O)[O-])cc1`, the IC50 in assay [1] was 0.79 µM.
Turning to `CC(C)(Cc1ccc2ccccc2c1)NC[C@@H](O)[C@H]1CCCN1Cc1ccc(C#N)cc1`, the IC50 in assay [1] is 0.25 µM.
`CC(C)(Cc1ccc2ccccc2c1)NC[C@@H](O)[C@H]1CCCN1Cc1cccc(C#N)c1`: the IC50 came out at 0.19 µM in assay [1] and 2.2 µM in assay [2].
With `CC(C)(Cc1ccc2ccccc2c1)NCCCOc1cccc(Cl)c1C#N`, the half-inhibitory concentration (IC50) in assay [1] stood at 0.88 µM.
On the same count and under the same terms, for `CC(C)(Cc1cc2ccccc2s1)NC[C@H](O)COc1ccccc1C#N` the value was 0.06 µM; for `CC(C)(Cc1ccc2ccccc2c1)NC[C@H](O)[C@H]1CCCN1Cc1ccccc1C#N`, 1.27 µM; for `CC(C)(Cc1csc2ccccc12)NC[C@@H](O)[C@H]1CCCN1Cc1cccc(C#N)c1`, 1 µM.
For the compound `CC(C)(Cc1ccccc1)NC[C@H](O)COc1ccccc1S(C)(=O)=O`, the half-maximal inhibitory concentration (IC50) in assay [1] stood at 9.43 µM.
On the same count and under the same terms, for `CC(C)(Cc1ccc2ccccc2c1)NC[C@@H](O)[C@H]1CCCN1Cc1cccc(O)c1` the value was 1.16 µM; for `CC(C)(Cc1ccc2ccccc2c1)NC[C@H](O)COc1cccc(Cl)c1C#N`, 0.05 µM; for `CC(C)(Cc1cc2ccccc2s1)NC[C@@H](O)[C@H]1CCCN1Cc1cccc(C#N)c1`, 0.27 µM.
Same read-out and setting: for `CC(C)(Cc1ccc2ccccc2c1)NC[C@@H](O)[C@H]1CCCN1Cc1ccccc1C#N` the value was 0.34 µM.
Take `COc1cccc(CN2CCC[C@@H]2[C@H](O)CNC(C)(C)Cc2ccc3ccccc3c2)c1O`: in assay [1], the IC50 was determined as 1.56 µM.
Still for that read-out and setting: for `N#Cc1c(Cl)cccc1OC[C@H](O)CNc1ccc2ccccc2c1` the value was 4.6 µM; for `CC(C)(Cc1ccc2ccccc2c1)NC[C@@H](O)[C@H]1CCCN1Cc1cccc(F)c1F`, 0.36 µM; for `CC(C)(Cc1ccc2ccccc2c1)NC[C@@H](O)[C@H]1CCCN1Cc1cccc(C(=O)O)c1`, 6.84 µM.
With `CC(C)(Cc1ccc(F)cc1)NC[C@@H](O)COc1ccc(OC(F)(F)F)cc1`, in assay [1], the IC50 was 3.3 µM.
Take `CC(C)(Cc1ccc2ccccc2c1)NC[C@@H](O)[C@H]1CCCN1Cc1ccccc1O`: in assay [1], the IC50 is 0.97 µM.
The same measure, in the same setting: next, `CC(C)(Cc1ccc2ccccc2c1)NC[C@@H](O)[C@H]1CCCN1Cc1cccc(F)c1`: 0.75 µM.
Take `COc1ccc(CC(C)(C)NC[C@H](O)COc2cccc(OC)c2)cc1`: the IC50 in assay [1] was 1.39 µM.
Take `CC(C)(Cc1ccc2ccccc2c1)NC[C@@H](O)[C@H]1CCCN1Cc1cccc(Cl)c1C#N`: the IC50 in assay [1] worked out at 0.24 µM.
In the case of `CC(C)(Cc1ccc2ccccc2c1)NC[C@@H](O)[C@H]1CCCN1Cc1cccc(Br)c1`, the IC50 in assay [1] worked out at 1.57 µM.
Regarding `COc1cccc(CN2CCC[C@@H]2[C@H](O)CNC(C)(C)Cc2ccc3ccccc3c2)c1`, the IC50 in assay [1] is 1.19 µM.
Same read-out and setting: for `COc1ccc(CC(C)(C)NC[C@@H](O)[C@H]2CCCN2Cc2cccc(C#N)c2)cc1` the value was 2.67 µM.
With `CN(C[C@@H](O)COc1cccc(Cl)c1C#N)C(C)(C)Cc1ccc2ccccc2c1`, the IC50 in assay [1] amounted to 0.27 µM.
Same read-out and setting: next, `CC(C)(Cc1cc2ccccc2[nH]1)NC[C@H](O)COc1ccccc1C#N`: 0.1 µM; `CC(C)(Cc1ccc2ccccc2c1)NC[C@@H](O)[C@H]1CCCN1Cc1cccc([N+](=O)[O-])c1O`: 0.14 µM; `CC(C)(Cc1ccc2ccccc2c1)NC[C@@H](O)[C@H]1CCCN1Cc1cccc([N+](=O)[O-])c1`: 0.14 µM.
Same read-out and setting: for `N#Cc1c(Cl)cccc1OC[C@H](O)CNCCc1ccc2ccccc2c1` the value was 3.86 µM; for `CC(C)(Cc1nc2ccccc2s1)NC[C@@H](O)[C@H]1CCCN1Cc1cccc(C#N)c1`, 1.35 µM.
Consider `CC(C)(Cc1ccc2ccccc2c1)NC[C@@H](O)COc1ccccc1C#N`, for which the IC50 in assay [1] is 0.03 µM.
With `CC(C)(Cc1nc2ccccc2[nH]1)NC[C@@H](O)[C@H]1CCCN1Cc1cccc(C#N)c1`, the IC50 in assay [1] is 2.84 µM.
Consider `CC(C)(Cc1ccc2ccccc2c1)NC[C@@H](O)[C@H]1CCCN1C(=O)c1cccc(C#N)c1`, for which the IC50 in assay [1] was determined as 8.43 µM.
Still for that read-out and setting: for `CC(C)(Cc1ccc2ccccc2c1)NC[C@@H](O)[C@H]1CCCN1Cc1cccc(-c2ccccc2)c1` the value was 2.47 µM.
Take `COc1ccc(CC(C)(C)NCC(O)COc2ccc(S(C)(=O)=O)c(C)c2)cc1` (centres undefined): the half-inhibitory concentration (IC50) in assay [1] was determined as 11.4 µM.
On the same count and under the same terms, next, `CC(C)(Cc1cc2ccccc2[nH]1)NC[C@@H](O)[C@H]1CCCN1Cc1cccc(C#N)c1`: 0.44 µM.
